Measured values reported in ChEMBL document CHEMBL3860041, “Synthesis, biological evaluation and molecular modeling study of some new methoxylated 2-benzylthio-quinazoline-4(3H)-ones as nonclassical antifolates” (Bioorg Med Chem Lett, 2016).

Legend:
Type in all cases: functional
[1] = Growth inhibition of human HL-60(TB) cells at 10 uM after 48 hrs by SRB assay relative to control; settings: HL-60, 48 h, read-out: GI
Summary of the method: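 NCI disease-oriented human tumour cell line screen: primary single-dose assay at 10 μM across the full 60-cell-line panel spanning nine tumour subpanels.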

[2] = Growth inhibition of human K562 cells at 10 uM after 48 hrs by SRB assay relative to control; settings: K562, 48 h, read-out: GI
Summary of the method: (§1)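 NCI 60-cell-line panel, nine tumor subpanels; compounds tested at a single dose of 10 μM in the primary screen.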

[3] = Growth inhibition of human MOLT4 cells at 10 uM after 48 hrs by SRB assay relative to control; settings: MOLT-4, 48 h, read-out: GI; summary of the method: as §1
[4] = Growth inhibition of human RPMI8226 cells at 10 uM after 48 hrs by SRB assay relative to control; settings: RPMI-8226, 48 h, read-out: GI; summary of the method: as §1
[5] = Growth inhibition of human SR cells at 10 uM after 48 hrs by SRB assay relative to control; settings: read-out: GI
Summary of the method: (§2)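 Primary screen across the full NCI 60 human tumour cell line panel, which covers nine tumour subpanels. A single dose of 10 μM was applied to each line, and growth was recorded for each cell line.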

[6] = Growth inhibition of human HOP62 cells at 10 uM after 48 hrs by SRB assay relative to control; settings: HOP-62, 48 h, read-out: GI; summary of the method: as §1
[7] = Growth inhibition of human HOP92 cells at 10 uM after 48 hrs by SRB assay relative to control; settings: HOP-92, 48 h, read-out: GI; summary of the method: as §1
[8] = Growth inhibition of human NCI-H23 cells at 10 uM after 48 hrs by SRB assay relative to control; settings: NCI-H23, 48 h, read-out: GI; summary of the method: as §1
[9] = Growth inhibition of human NCI-H460 cells at 10 uM after 48 hrs by SRB assay relative to control; settings: NCI-H460, 48 h, read-out: GI; summary of the method: as §1
[10] = Growth inhibition of human HCT116 cells at 10 uM after 48 hrs by SRB assay relative to control; settings: HCT-116, 48 h, read-out: GI; summary of the method: as §1
[11] = Growth inhibition of human HCT15 cells at 10 uM after 48 hrs by SRB assay relative to control; settings: HCT-15, 48 h, read-out: GI; summary of the method: as §1
[12] = Growth inhibition of human SF268 cells at 10 uM after 48 hrs by SRB assay relative to control; settings: SF-268, 48 h, read-out: GI; summary of the method: as §1
[13] = Growth inhibition of human SF295 cells at 10 uM after 48 hrs by SRB assay relative to control; settings: SF-295, 48 h, read-out: GI; summary of the method: as §1
[14] = Growth inhibition of human U251 cells at 10 uM after 48 hrs by SRB assay relative to control; settings: U-251, 48 h, read-out: GI; summary of the method: as §2
[15] = Growth inhibition of human SK-MEL-28 cells at 10 uM after 48 hrs by SRB assay relative to control; settings: SK-MEL-28, 48 h, read-out: GI; summary of the method: as §2
[16] = Growth inhibition of human UACC257 cells at 10 uM after 48 hrs by SRB assay relative to control; settings: UACC-257, 48 h, read-out: GI; summary of the method: as §2
[17] = Growth inhibition of human OVCAR5 cells at 10 uM after 48 hrs by SRB assay relative to control; settings: OVCAR-5, 48 h, read-out: GI; summary of the method: as §1
[18] = Growth inhibition of human OVCAR8 cells at 10 uM after 48 hrs by SRB assay relative to control; settings: OVCAR-8, 48 h, read-out: GI; summary of the method: as §1
[19] = Growth inhibition of human MDA-MB-231 cells at 10 uM after 48 hrs by SRB assay relative to control; settings: MDA-MB-231, 48 h, read-out: GI; summary of the method: as §1
[20] = Growth inhibition of human BT549 cells at 10 uM after 48 hrs by SRB assay relative to control; settings: BT-549, 48 h, read-out: GI; summary of the method: as §1
[21] = test system: Cancer cell lines; test: Potency index, ratio of 5-fluorouracil GI50 to compound GI50 for human breast cancer cells
Summary of the method: (§3)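 GI50 for each cell line came from NCI panel testing over a 5-log dose range, with 5-fluorouracil tested alongside as the reference drug. The index relates the 5-fluorouracil GI50 to the compound GI50 within each tumour subpanel.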

[22] = test system: Cancer cell lines; test: Potency index, ratio of 5-fluorouracil GI50 to compound GI50 for human prostate cancer cells; summary of the method: as §3
[23] = test system: Cancer cell lines; test: Potency index, ratio of 5-fluorouracil GI50 to compound GI50 for human colon cancer cells; summary of the method: as §3
[24] = test system: Leukemia cell; test: Potency index, ratio of 5-fluorouracil GI50 to compound GI50 for human leukemia cells; summary of the method: as §3
[25] = Growth inhibition of human CNS cancer cells after 48 hrs by SRB assay; settings: Cancer cell lines
Summary of the method: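 Five-log dose range against NCI tumor cell lines, monitoring GI50, TGI and LC50 for each cell line; MG-MID values derived across the panel; 5-fluorouracil positive control.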

[26] = Growth inhibition of human leukemia cells after 48 hrs by SRB assay; settings: Leukemia cell; for CC50: read-out: LC50 (the source's name)
Summary of the method: (§4)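 Follow-up NCI panel testing over a 5-log dose range for each cell line. GI50, TGI and LC50 were monitored, with 5-fluorouracil run as the positive control. Values are grouped by tumour subpanel.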

[27] = Growth inhibition of human non-small cell lung cancer cells after 48 hrs by SRB assay; settings: Cancer cell lines; summary of the method: as §4
[28] = Growth inhibition of human melanoma cells after 48 hrs by SRB assay; settings: Melanoma cell; summary of the method: as §4
[29] = Growth inhibition of human ovarian cancer cells after 48 hrs by SRB assay; settings: Cancer cell lines; summary of the method: as §4
[30] = Growth inhibition of human renal cancer cells after 48 hrs by SRB assay; settings: Cancer cell lines; summary of the method: as §4
[31] = Growth inhibition of human SK-MEL-2 cells at 10 uM after 48 hrs by SRB assay relative to control; settings: SK-MEL-2, 48 h, read-out: GI; summary of the method: as §2
[32] = Growth inhibition of human A498 cells at 10 uM after 48 hrs by SRB assay relative to control; settings: A498, 48 h, read-out: GI; summary of the method: as §1

COc1cc2nc(SCc3cc(OC)c(OC)c(OC)c3)n(Cc3ccccc3)c(=O)c2cc1OC
inhibition of growth at 10 µM [1]: 88.1%
inhibition of growth at 10 µM [2]: 89.8%
inhibition of growth at 10 µM [3]: 83.3%
inhibition of growth at 10 µM [4]: 45.3%
inhibition of growth at 10 µM [5]: 93.8%
inhibition of growth at 10 µM [6]: 58.6%
inhibition of growth at 10 µM [7]: 37.4%
inhibition of growth at 10 µM [8]: 79.6%
inhibition of growth at 10 µM [9]: 77.7%
inhibition of growth at 10 µM [10]: 85.4%
inhibition of growth at 10 µM [11]: 79.9%
inhibition of growth at 10 µM [12]: 62.2%
inhibition of growth at 10 µM [13]: 80.3%
inhibition of growth at 10 µM [14]: 71%
inhibition of growth at 10 µM [15]: 60.8%
inhibition of growth at 10 µM [16]: 36.7%
inhibition of growth at 10 µM [17]: 46.3%
inhibition of growth at 10 µM [18]: < 10%
inhibition of growth at 10 µM [19]: 64%
inhibition of growth at 10 µM [20]: 83.2%
RatioGI50 [21]: 2 - 10
RatioGI50 [22]: 2 - 10
RatioGI50 [23]: 2 - 10
RatioGI50 [24]: 2 - 10
GI50 [25]: 3.4 µM
LC50 (lethal concentration, 50% net cell kill) [25]: 80.6 µM
TGI [25]: 24.5 µM
GI50 [26]: 1900 nM
TGI [26]: > 100 µM
CC50 [26]: > 100 µM
GI50 [27]: 3.6 µM
LC50 (concentration killing 50% of cells) [27]: 94.5 µM
TGI [27]: 63.1 µM
GI50 [28]: 2600 nM
LC50 [28]: 78.7 µM
TGI [28]: 45.9 µM
GI50 [29]: 6.4 µM
LC50 (50% lethal concentration) [29]: > 100 µM
TGI [29]: 62.7 µM
GI50 [30]: 4.7 µM
LC50 [30]: 85.7 µM
TGI [30]: 49.1 µM

COc1cc(CSc2nc3ccc(C)cc3c(=O)n2Cc2ccccc2)cc(OC)c1OC
inhibition of growth at 10 µM [1]: 83%
inhibition of growth at 10 µM [2]: 86.2%
inhibition of growth at 10 µM [3]: 69.2%
inhibition of growth at 10 µM [4]: 46%
inhibition of growth at 10 µM [5]: 82%
inhibition of growth at 10 µM [6]: 60%
inhibition of growth at 10 µM [7]: 43.4%
inhibition of growth at 10 µM [8]: 78.7%
inhibition of growth at 10 µM [9]: 82.3%
inhibition of growth at 10 µM [10]: 74.9%
inhibition of growth at 10 µM [11]: 70.8%
inhibition of growth at 10 µM [12]: 48.5%
inhibition of growth at 10 µM [13]: 69%
inhibition of growth at 10 µM [14]: 67%
inhibition of growth at 10 µM [31]: 99.1%
inhibition of growth at 10 µM [15]: 48%
inhibition of growth at 10 µM [16]: 52.6%
inhibition of growth at 10 µM [17]: 54.7%
inhibition of growth at 10 µM [18]: 64.9%
inhibition of growth at 10 µM [32]: 93%
inhibition of growth at 10 µM [19]: 55.6%
inhibition of growth at 10 µM [20]: 65.2%
RatioGI50 [21]: 10
RatioGI50 [22]: 10
RatioGI50 [23]: 10
RatioGI50 [24]: 10
GI50 [25]: 3.5 µM
LC50 (lethal concentration, 50% net cell kill) [25]: 81.9 µM
TGI [25]: 46.7 µM
GI50 [26]: 2400 nM
TGI [26]: 85.2 µM
CC50 [26]: > 100 µM
GI50 [27]: 4 µM
LC50 (concentration killing 50% of cells) [27]: 98.2 µM
TGI [27]: 65.9 µM
GI50 [28]: 3200 nM
LC50 [28]: > 100 µM
TGI [28]: 58.4 µM
GI50 [29]: 3.3 µM
LC50 (50% lethal concentration) [29]: 92.7 µM
TGI [29]: 57.6 µM
GI50 [30]: 4.3 µM
LC50 [30]: 97.9 µM
TGI [30]: 61.4 µM
